Experimental findings from ChEMBL document CHEMBL1125378, “alpha-Methyl polyamines: metabolically stable spermidine and spermine mimics capable of supporting growth in cells depleted of polyamines” (J Med Chem, 1992) are described below.

In data set [1] the test system is L1210. Kind of data set: Compound level in 72 hr DFMO (5 mM)-treated L1210 cells after exposure to 10 uM 1,12-dimethylspermine. In kind it is functional, cell-based. Particulars: Mus musculus. In a few lines:
(§1)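 L1210 cells held in 5 mM DFMO for 72 h before polyamine addition and through a further 72 h, refed at 72 h; controls without DFMO cultured 72 h in total. Intracellular polyamines reported as nmol/mg protein (detection limit 0.2). Mean ± SD from at least four separate experiments.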

Data set [2] deals with SV3T3. Kind of data set: Compound level in 96 hr DFMO (5 mM)-treated SV3T3 cells after exposure to 10 uM 1,12-dimethylspermine. Type of data set: functional, cell-based. Particulars: Mus musculus.
The test system of data set [3] is SV3T3. Kind of data set: Compound level in 72 hr DFMO (5 mM)-treated SV3T3 cells after exposure to 1 uM 1,12-dimethylspermine. Particulars: Mus musculus.
The nature of data set [4]: Retention time was determined. In kind it is ADME.
Data set [5] relates to HT-29. Kind of data set: Compound level in 72 hr DFMO (5 mM)-treated HT-29 cells after exposure to 10 uM 1,12-dimethylspermine. Type of data set: functional, cell-based. Particulars: Homo sapiens, in the assay text read “120 hr” for “72 hr”. In a few lines: (§2)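 HT29 experiment B: 5 mM DFMO for 120 h before addition and throughout a further 96 h; refed at 96 h. Cells without DFMO cultured 96 h in total. Polyamines measured as nmol/mg protein (detection limit 0.2). SD from at least four separate experiments.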

In data set [6] the test system is HT-29. The data set can be described thus: Compound level in 72 hr DFMO (5 mM)-treated HT-29 cells after exposure to 25 uM 1,12-dimethylspermine. Type of data set: functional, cell-based. Particulars: Homo sapiens, in the assay text read “120 hr” for “72 hr”. In a few lines: as §2
Data set [7] concerns SV3T3. The data set can be described thus: Compound level in 96 hr DFMO (5 mM)-treated SV3T3 cells after exposure to 25 uM 1,12-dimethylspermine. Type of data set: functional, cell-based. Particulars: Mus musculus.
In data set [8] the test system is SV3T3. Kind of data set: Compound level in 72 hr DFMO (5 mM)-treated SV3T3 cells after exposure to 1 uM 1-methylspermine. In kind it is functional, cell-based. Particulars: Mus musculus. In a few lines:
(§3)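 SV-3T3 fibroblasts (experiment A) held in 5 mM DFMO for 72 h before polyamine addition and throughout a further 72 h. Intracellular polyamines expressed as nmol/mg protein (detection limit 0.05). SD from at least four separate experiments, or duplicate where no SD is given.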

In data set [9] the test system is SV3T3. Kind of data set: Compound level in 72 hr DFMO (5 mM)-treated SV3T3 cells after exposure to 10 uM 1-methylspermine. Type of data set: functional, cell-based. Particulars: Mus musculus. In outline:
as §3

Data set [10] deals with SV3T3. The data set can be described thus: Compound level in 72 hr DFMO (5 mM)-treated SV3T3 cells after exposure to 1 uM 1-methylspermidine. Particulars: Mus musculus. In kind it is functional, cell-based. In a few lines:
as §3

Data set [11] concerns HT-29. Kind of data set: Compound level in 72 hr DFMO (5 mM)-treated HT-29 cells after exposure to 10 uM 1-methylspermidine. Particulars: Homo sapiens. In kind it is functional, cell-based. In a few lines: (§4)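 HT29 cells pretreated with 5 mM DFMO for 120 h, then polyamine added and culture continued with DFMO for 72 h (experiment A); refed at 96 h. Cellular polyamine content given as nmol/mg protein (detection limit 0.2). SD from at least four separate experiments.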

Data set [12] concerns SV3T3. Kind of data set: Compound level in 72 h DFMO (5 mM)-treated SV3T3 cells after exposure to 10 uM 1-methylspermidine. Particulars: Mus musculus. In kind it is functional, cell-based. In a few lines:
as §3

Data set [13] deals with HT-29. Kind of data set: Compound level in 72 hr DFMO (5 mM)-treated HT-29 cells after exposure to 10 uM 1-methylspermine. Type of data set: functional, cell-based. Particulars: Homo sapiens. In a few lines:
as §4

Data set [14] deals with SV3T3. Kind of data set: Compound level in 72 hr DFMO (5 mM)-treated SV3T3 cells after exposure to 25 uM 1-methylspermidine. In kind it is functional, cell-based. Particulars: Mus musculus. In outline: as §3
Data set [15] deals with SV3T3. The data set can be described thus: Compound level in 72 hr DFMO (5 mM)-treated SV3T3 cells after exposure to 25 uM 1-methylspermine. Type of data set: functional, cell-based. Particulars: Mus musculus. In a few lines: as §3
The subject of data set [16] is HT-29. Kind of data set: Compound level in 72 hr DFMO (5 mM)-treated HT-29 cells after exposure to 25 uM 1-methylspermidine. Type of data set: functional, cell-based. Particulars: Homo sapiens. In a few lines: as §4
The test system of data set [17] is L1210. Kind of data set: Compound level in 72 hr DFMO (5 mM)-treated L1210 cells after exposure to 10 uM 1-methylspermidine. In kind it is functional, cell-based. Particulars: Mus musculus. In outline: as §1
Data set [18] relates to HT-29. Kind of data set: Compound level in 72 hr DFMO (5 mM)-treated HT-29 cells after exposure to 25 uM 1-methylspermine. In kind it is functional, cell-based. Particulars: Homo sapiens. In outline: as §4
Data set [19] deals with L1210. Kind of data set: Compound level in 72 hr DFMO (5 mM)-treated L1210 cells after exposure to 10 uM 1-methylspermine. Particulars: Mus musculus. Type of data set: functional, cell-based. In outline: as §1

Take `CC(N)CCNCCCCNCCC(C)N` (configuration not stated): the Level (nM (mg of protein)-1) with L1210 [1] is 61.9; in the data set with SV3T3 [2], 29.4; with SV3T3 [3], 4.2; with HT-29 [5] it was 18.2; with HT-29 [6] it was 17.3; in the data set on SV3T3 [7] it was 24.8. This molecule also returned a tR in data set [4] of 40.9 min.
Take `CC(N)CCNCCCCN` (configuration not stated): the Level (nM (mg of protein)-1) was found to be 0.6 in the data set on SV3T3 [8]; 2.7 in the data set on SV3T3 [9]; 11.8 in the data set with SV3T3 [10]; 1.2 in the data set with SV3T3 [2]; 13.3 in the data set with HT-29 [11]; 26.8 in the data set with SV3T3 [12]. Further, the Level (nM (mg of protein)-1) with HT-29 [13] was determined as 0.2; in the data set with SV3T3 [14] it was 31.2; in the data set on SV3T3 [15], 0.4; in the data set with HT-29 [16], 16.8; with L1210 [17], 67.2. In data set [4], the tR is given as 34.5 min.
Regarding `CC(N)CCNCCCCNCCCN` (configuration not stated), the Level (nM (mg of protein)-1) in the data set with SV3T3 [8] amounted to 11.8; in the data set with SV3T3 [9], 33.7; in the data set with SV3T3 [10], 2.4; in the data set with HT-29 [18], 24.2; with HT-29 [11], 7.8; in the data set with SV3T3 [12], 4.2. The Level (nM (mg of protein)-1) in the data set with HT-29 [13] is 21.3; with L1210 [19] it was 63.4; in the data set on SV3T3 [14], 4.4; with SV3T3 [15], 33.1; in the data set with HT-29 [16], 8.6; with L1210 [17], 7.8. The tR in data set [4] came out at 40.5 min.
